Beta apoptosis – blocks beta cell apoptosis; 300,000 compounds, 0.8% hits; INS-1E cytokine-induced death, ATP luminescence, 48 h; percent of positive-control rescue, neutral wells zero; protection from apoptosis, % (no concentration beside the values); AID 435005;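 active = Every replicate reaches about 75%, or at least half do and their mean reaches it too, limit read from the data; inconclusive = At least half of replicates reach the limit but their mean does not; inactive = Under half of replicates reach the limit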;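 also: higher means more ATP so stronger rescue from cytokine killing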
A1 inh – inhibitors of the anti-apoptotic protein A1, read as caspase activation; 330,000 compounds, 0.066% hits; caspase activation, % (no concentration beside the values); MEF A1-2A-BIM cells, Caspase-Glo 3/7 luminescence, 3 h; percent of clofoctol response, vehicle zero;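 active = over half of replicate activation scores above 10%, or exactly half above 10 with the replicate mean above 10; inconclusive = replicate mean below 10 yet half the replicates above 10; inactive = over half of replicates below 10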
T cruzi inh – T. cruzi replication inhibition | 300,000 compounds, 1.4% hits | T. cruzi beta-gal in NIH3T3, luminescence, 90 h | inhibition, % (test concentration not listed);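 active = mean inhibition across valid replicates above about 55%, limit read from the data; inconclusive = mean below that limit but half or more replicates reach it; inactive = mean below it, under half of replicates reach it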;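 also: signal also drops with host cell toxicity which is not excluded here; higher percent means less beta-gal luminescence so fewer parasites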
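System – NIH/3T3 host cells with β-galactosidase reporter T. cruzi · Doses – single 50 nL compound addition per well in DMSO · Reagent – 5000 T. cruzi trypomastigotes/well · Medium – Low-serum DMEM with 2% FBS · Timing – ≥90 h infection period, 3 h prior cell attachment · Evaluation – parasite load inhibition, % · Technique – GalScreen luminescence, 60 min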
CSC inhib – blocks cancer stem cells | cancer stem cell-like cells viability, luminescence | AID 2717 | inhibition, % at 7.5 µM | 300,000 compounds, 1.1% hits; in the data active = inhibition above about 75%; inconclusive = no clear call, values can overlap the other calls; tested in HMLE shEcad cells
TAG inh – triacylglycerol accumulation inhibition. H9c2 cells, Nile Red lipid (TAG) fluorescence; cells loaded with 200 µM oleic acid. inhibition, % at 12.5 µM. 230,000 compounds, 0.66% hits. AID 651582;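 active = pattern-corrected inhibition of lipid staining of at least 50% with the nuclear-stain viability signal not falling by more than 50%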
Calb FLC – affects C. albicans growth with fluconazole; C. albicans CaCi-2 (fluconazole-resistant clinical isolate) + fluconazole, Alamar Blue growth, 48 h; growth inhibition, % (test concentration not listed); 300,000 compounds, 0.57% hits; AID 1979;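 active = growth inhibition above about 58% in most replicates, limit read from the data, passing the limit was not always enough; inconclusive = exactly half the replicates above a set limit; inactive = most replicates below a set limit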;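 also: all wells also contain fluconazole at 8 µg/ml as a sub-toxic cotreatment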
Numbers stand for hits; i = inactive; ? = inconclusive; nt = no result given; ! = not active in a repeat. Sampled rows, rich in hits. Any-hit rate of the full collection: about 3.1%.

SMILES | Beta apoptosis | A1 inh | T cruzi inh | CSC inhib | TAG inh | Calb FLC
OC(COc1ccccc1)CN1CCCC1 (stereo not given) | i | i | i | i | i | i
Cc1ccc(C(c2c(C)nn(-c3ccccc3)c2N)c2c(C)nn(-c3ccccc3)c2N)cc1 | i | i | i | i | nt | i
COc1cc(CNC2CCCC2)cc(Cl)c1OCc1ccccc1Cl | ? | i | 77 | 80 | nt | i
C(#Cc1ccccc1)C[N+]1(CC#Cc2ccccc2)CCCCC1 | nt | i | 66 | i | i | 82
Cc1cc(C)c(S(=O)(=O)/N=C2\C=C(NS(=O)(=O)c3ccccc3)C(=O)c3ccccc32)c(C)c1 | nt | i | i | i | nt | i
CCOC(=O)N/N=C/c1ccccc1OCc1ccc(Cl)cc1 | nt | i | i | nt | i | i
CCOC(=O)c1[nH]c(=S)[nH]c1C | nt | nt | nt | nt | i | nt
CCN(CC)CCCNC(=O)c1ccc(OCC(=O)Nc2ccccc2C(F)(F)F)c(OC)c1 | i | i | 54.8 | i | i | i
CC(C)N=c1cc2n(-c3ccc(Cl)cc3)c3ccccc3nc-2cc1Nc1ccc(Cl)cc1 | 114.0 | i | i | 104.2 | 137.1 | nt
O=C(O)C(Cc1ccccc1N(CCO)CCO)N1C(=O)c2ccccc2C1=O (stereo not given) | nt | nt | nt | nt | i | nt
CCCc1cc(=O)oc2c3c(c4c(c12)OC(C)(C)C=C4)OC(C)C(C)C3O (stereo not given) | i | i | 55 | i | nt | i
NC(=O)c1c(-c2ccc(Cl)cc2Cl)csc1NC(=O)Cc1ccccc1 | 96 | i | i | i | nt | i
CC(=NNC(=O)c1cccc(S(=O)(=O)N2CCOCC2)c1)c1ccc(Cl)cc1 | i | i | nt | i | i | nt
O=S(=O)(c1ccc2nc(Nc3ccccc3)ccc2c1)N1CCCCC1 | 103.1 | i | i | i | nt | i
CCc1nnc(NC(=O)C(NC(=O)c2ccccc2Cl)C(C)C)s1 (stereo not given) | i | i | i | i | i | i
CC(C)(C)c1ccc(NNC(=O)C2CCC2)cc1 | 109 | i | i | i | i | i
CCOc1ccccc1C(=O)Nc1nnc(SCC(=O)Nc2cc(C)on2)s1 | i | i | i | i | i | i
OC(COc1ccc(OCC(O)CN2CCN(Cc3ccccc3)CC2)cc1)CN1CCN(Cc2ccccc2)CC1 (stereo not given) | i | i | 65 | i | i | i
Cc1c(C(=O)N(C)C)sc2nc(-c3ccccn3)[nH]c(=O)c12 | i | i | i | i | i | i
Cc1cccc(-n2c(C)cc(/C=N/n3cnnc3)c2C)c1 | 110.6 | i | i | i | i | i
CCC(C)c1ccccc1NC(=O)c1cc2cccc([N+](=O)[O-])c2[nH]1 (stereo not given) | i | i | 65 | i | i | i
CC(C)(C)c1ccccc1OCC(=O)NCCC(=O)O | i | i | i | i | nt | i
Cc1c(NC(=O)C(C)OC(=O)c2ccc([N+](=O)[O-])cc2Cl)c(=O)n(-c2ccccc2)n1C (stereo not given) | nt | nt | nt | nt | i | nt
Cc1cc(C)n(-c2ccc(C(=O)OCC(=O)Nc3cc(S(C)(=O)=O)ccc3Cl)cc2)n1 | i | i | nt | i | i | nt
CCOc1cc(N2CCOCC2)c(OCC)cc1NC(=O)c1cc(S(=O)(=O)N2CCOCC2)ccc1C | i | i | nt | i | i | nt
SMILES | Beta apoptosis | A1 inh | T cruzi inh | CSC inhib | TAG inh | Calb FLC
CCOC(=O)C1=C(C)NC(C)=C(C(=O)OCC)C1c1cn(-c2ccccc2)nc1-c1ccco1 | i | i | i | i | i | i
CCOc1cc(CNCc2ccccc2)ccc1OCc1ccc(Cl)cc1 | i | i | 55 | i | nt | i
CCNc1nc(N)nc(Oc2ccc(OCCOc3ccc(Cl)cc3Cl)nn2)n1 | i | i | 66 | i | nt | i
CC(C)(C)OC(=O)C[C@H]1C/C=C\C[C@H](CC(=O)NCCO)C(=O)N2CCC[C@@H]2COC1=O | i | i | nt | i | i | nt
C/C(=N/NC(=O)C(O)(c1ccccc1)c1ccccc1)c1ccc([N+](=O)[O-])o1 | i | ? | 75 | i | i | ?
O=C(COC(=O)COc1ccccc1F)Nc1ccc2c(c1)OCO2 | i | i | nt | nt | i | nt
O=C(NNC(=O)c1cccc(Cl)c1)NNC(=O)c1cccc(Cl)c1 | i | i | nt | i | i | nt
CSCc1cc(N(C)c2ccccc2)nc(-c2ccccn2)n1 | i | i | 60.1 | i | nt | i
OC(CN1CCN(Cc2ccccc2)CC1)c1ccc(Br)cc1 (stereo not given) | i | i | 57 | i | i | i
CN(CC(=O)Nc1cccc(F)c1)C(=O)c1ccccc1-n1cnnn1 | nt | nt | nt | nt | i | nt
CCCCOC(=O)Nc1ccc(S(=O)(=O)Nc2nc(C)cc(C)n2)cc1 | i | i | i | nt | nt | i
c1ccc(COc2ccc(OCCN3CCCC3)cc2)cc1 | i | i | 55 | i | nt | i
Cc1cc(C)n(-c2nc(NCCN(C)C)c3c4c(sc3n2)COC(C)(C)C4)n1 | i | i | i | i | i | i
O=C(O)c1ccc(NC2=C/C(=N/S(=O)(=O)c3cccs3)c3ccccc3C2=O)cc1 | nt | nt | nt | nt | i | nt
CC12CCC(O)CC1=CCC1C2CCC2(C)c3[nH]ncc3CC12 (stereo not given) | nt | nt | nt | nt | i | nt
Cc1nc(N)nc(N(C)c2ccccc2)c1Br | nt | nt | nt | nt | i | nt
O=C(Nc1ccncc1)c1cccc(S(=O)(=O)N2CCN(c3ccc(F)cc3)CC2)c1 | i | i | 58 | i | i | i
C#C[C@]1(O)CC[C@H]2[C@@H]3CCc4cc(OC)ccc4[C@H]3CC[C@@]21C | i | i | i | i | i | i
Cc1ccc2ccc3cccnc3c2n1 | 86 | i | ? | i | nt | i
CCCCCCSc1cccc(-c2nc3cc(C)ccn3c2NC2CCCCC2)c1 | i | i | i | 83 | i | i
CC(C)NCC(O)Cn1c2c(c3ccccc31)CCc1c-2cnn1-c1ccccc1 (stereo not given) | 113 | i | i | i | nt | i
COc1cc(/C=N/NC(=O)c2nc(-c3ccccc3)n(-c3ccccc3)n2)ccc1O | i | i | i | i | nt | i
O=C(NC1CCN(Cc2ccccc2)CC1)c1ccc(S(=O)(=O)NCc2ccco2)cc1 | i | i | 73 | i | i | i
COc1ccccc1/C=C1\SC(=O)N(CCC(=O)NCCCn2ccnc2)C1=O | 125.2 | i | i | 97.3 | nt | i
Cc1cc(SCC(=O)c2cccs2)n2nc(C)c(-c3ccc(Cl)cc3)c2n1 | i | i | i | 77.9 | i | i
SMILES | Beta apoptosis | A1 inh | T cruzi inh | CSC inhib | TAG inh | Calb FLC
CCN(CC)c1ccc(N=Cc2ccccc2[N+](=O)[O-])cc1 | 100 | i | 74 | i | nt | i
O=C1C=CC(=O)N1c1ccc(OC(F)F)cc1 | i | i | nt | 103.2 | nt | nt
Cc1cccc(NC(=O)c2nc[nH]c2C(=O)NCCCNC(=O)c2[nH]cnc2C(=O)Nc2cccc(C)c2)c1 | i | i | nt | 76.7 | 84.1 | nt
COc1ccc(CNC(=O)CN(Cc2ccccc2)S(=O)(=O)c2ccc(Cl)cc2)cc1 | i | i | 74.2 | i | nt | i
COc1ccccc1C(C(C(=O)c1ccccc1)N1CCOCC1)N1CCOCC1 (stereo not given) | nt | nt | nt | nt | i | nt
Cc1nn(-c2ccccc2)c(C)c1C(=O)NCc1ccccc1F | i | i | i | i | nt | i
Cc1nn2c(NCCCN(C)C)c3c(nc2c1-c1ccccc1)CCC3 | i | i | 69 | nt | nt | i
Cc1cc(NC(=O)CSc2nc3cc(Cl)ccc3o2)no1 | i | i | i | nt | nt | i

Screening data: PubChem, several laboratories
